ChEMBL document CHEMBL4732224, “Structure activity refinement of phenylsulfonyl piperazines as antimalarials that block erythrocytic invasion” (Eur J Med Chem, 2021)

What was measured:
[1] = tested on: Plasmodium falciparum; assay: Antimalarial activity against Plasmodium falciparum 3D7 incubated for 72 hrs by LDH assay; type: functional, organism-based; conditions: 3D7, 72 h
Outline: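 Asexual blood-stage P. falciparum 3D7 parasites were cultured with compound for 72 h, and viability was read by lactate dehydrogenase (LDH) activity.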

[2] = tested on: HepG2; assay: Cytotoxicity against human HePG2 cells assessed as growth inhibition after 48 hrs by Cell Titer-Glo assay; type: cell-based; conditions: HepG2, 48 h

| EC50 [1] [µM] | Structure (SMILES) | EC50 [2] [µM] |
| --- | --- | --- |
| > 10 | CC(C(=O)N1CCCC1)N1CCN(S(=O)(=O)c2ccc(C3CC3)cc2)CC1 (stereo unspecified) |  |
| > 11 | C[C@H](C(=O)N1CCCC1)N1CCN(S(=O)(=O)c2ccc(C(C)(C)C)cc2)CC1 | > 40 |
| 1.9 | CC(C(=O)N1CCCC1)N1CCN(S(=O)(=O)c2ccc(C(C)(C)C)cc2)[C@@H](C)C1 (stereo partly specified) | > 40 |
| > 10 | CC(C(=O)N1CCNCC1)N1CCN(S(=O)(=O)c2ccc(C(C)(C)C)cc2)CC1 (stereo unspecified) |  |
| 2.9 | CC(C(=O)N1CCc2ccccc2C12CCCCC2)N1CCN(S(=O)(=O)c2ccc(C(C)(C)C)cc2)CC1 (stereo unspecified) | > 40 |
| 1.2 | CC(C(=O)N(C)Cc1ccccc1)N1CCN(S(=O)(=O)c2ccc(C(C)(C)C)cc2)CC1 (stereo unspecified) | > 40 |
| 7.5 | CC(C)(C)c1ccc(S(=O)(=O)N2CCN(C(C)(C)C(=O)N3CCCC3)CC2)cc1 | > 40 |
| 1.2 | CCC1(CC)c2ccccc2CCN1C(=O)C(C)N1CCN(S(=O)(=O)c2ccc(C(C)(C)C)cc2)CC1 (stereo unspecified) | > 40 |
| 5.1 | CC(C)(C)c1ccc(S(=O)(=O)N2CCN(C(C(=O)N3CCCC3)c3ccccc3)CC2)cc1 (stereo unspecified) | > 40 |
| > 10 | CC(C(=O)N1CCCC1)N1CCN(S(=O)(=O)c2ccc(-c3ccccc3)cc2)CC1 (stereo unspecified) |  |
| 1.3 | CC(C(=O)N1CCCC1)N1CCN(S(=O)(=O)c2ccc([Si](C)(C)C)cc2)CC1 (stereo unspecified) | > 40 |
| 0.99 | CC(C(=O)N1CCc2ccccc2C1)N1CCN(S(=O)(=O)c2ccc(C(C)(C)C)cc2)CC1 (stereo unspecified) | 29 |
| > 10 | CC(C)C(C(=O)N1CCCC1)N1CCN(S(=O)(=O)c2ccc(C(C)(C)C)cc2)CC1 (stereo unspecified) |  |
| > 10 | CC(C(=O)N1CCCC1)N1CCN(S(=O)(=O)c2ccc(C(C)(C)C)cc2)CC1=O (stereo unspecified) |  |
| > 10 | CC(C(=O)N1CCCC1)N1CCN(S(=O)(=O)c2ccccc2)CC1 (stereo unspecified) |  |
| > 10 | CC(C(=O)N1CCCC1)N1CCN(S(=O)(=O)c2ccc(C(C)(C)CO)cc2)CC1 (stereo unspecified) | > 40 |
| > 10 | CCNC(=O)C(C)N1CCN(S(=O)(=O)c2ccc(C(C)(C)C)cc2)CC1 (stereo unspecified) |  |

| EC50 [1] [µM] | Structure (SMILES) | EC50 [2] [µM] |
| --- | --- | --- |
| > 10 | CC(C(=O)N1CCCC1)N1CC2(C1)CN(S(=O)(=O)c1ccc(C(C)(C)C)cc1)C2 (stereo unspecified) |  |
| > 10 | CC(C)(C)c1ccc(S(=O)(=O)N2CCN(CC(=O)N3CCCC3)CC2)cc1 |  |
| > 10 | CC(C(=O)N1CCCC1)N1CCN(S(=O)(=O)c2ccc(OC(F)(F)F)cc2)CC1 (stereo unspecified) |  |
| > 10 | CC(C(=O)N1CCCC1)N1CCN(S(=O)(=O)c2ccc(CC(F)(F)F)cc2)CC1 (stereo unspecified) |  |
| > 10 | CC(C(=O)N1CCCC1)N1CCN(S(=O)(=O)c2ccc(S(F)(F)(F)(F)F)cc2)CC1 (stereo unspecified) |  |
| > 10 | CC(C(=O)N1CCCC1)N1CCN(S(=O)(=O)c2ccc(C(C)(C)C)cc2)[C@H](C)C1 (stereo partly specified) |  |
| > 10 | COc1ccc(S(=O)(=O)N2CCN(C(C)C(=O)N3CCCC3)CC2)cc1 (stereo unspecified) |  |
| > 10 | CC(C(=O)N1CCCC1)N1CCN(S(=O)(=O)c2ccc(C3(C(F)(F)F)CC3)cc2)CC1 (stereo unspecified) |  |
| > 10 | CC(C(=O)N(C)c1ccccc1)N1CCN(S(=O)(=O)c2ccc(C(C)(C)C)cc2)CC1 (stereo unspecified) |  |
| > 10 | CN(C(=O)N1CCCC1)C1CCN(S(=O)(=O)c2ccc(C(C)(C)C)cc2)CC1 |  |
| > 10 | CCCC(C(=O)N1CCCC1)N1CCN(S(=O)(=O)c2ccc(C(C)(C)C)cc2)CC1 (stereo unspecified) |  |
| > 10 | CC(C(=O)N1CCCC1)N1CCN(S(=O)(=O)c2ccc(C3CCCC3)cc2)CC1 (stereo unspecified) |  |
| > 10 | CC(=O)c1ccc(S(=O)(=O)N2CCN(C(C)C(=O)N3CCCC3)CC2)cc1 (stereo unspecified) |  |
| > 10 | CC(C(=O)N1CCCC1)N1CCN(S(=O)(=O)c2ccc(Br)cc2)CC1 (stereo unspecified) |  |
| > 10 | CC(C(=O)N1CCCC1)N1CCN(S(=O)(=O)c2ccc(C(F)(F)F)cc2)CC1 (stereo unspecified) |  |
| > 10 | Cc1ccc(S(=O)(=O)N2CCN(C(C)C(=O)N3CCCC3)CC2)cc1 (stereo unspecified) |  |
| > 10 | CC(C)(C)c1ccc(S(=O)(=O)N2CCN(C(Cc3ccccc3)C(=O)N3CCCC3)CC2)cc1 (stereo unspecified) |  |

| Structure (SMILES) | EC50 [1] [µM] | EC50 [2] [µM] |
| --- | --- | --- |
| CC(C(=O)N1CCCCC1)N1CCN(S(=O)(=O)c2ccc(C(C)(C)C)cc2)CC1 (stereo unspecified) | 0.5 | > 40 |
